# Screens from PubChem BioAssay.
# A selection: hits, their analogues and other compounds. The true share with any hit is near 2.7%.
# FLuc inh counter = inhibits firefly luciferase, flagging false hits in luciferase inhibition screens. 200,000 tested, 1.5% active. P08659. ATPLite firefly luciferase biochemical luminescence, 10 min. inhibition, % at 10 µM;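 active = inhibition above about 50% when tested at 10 µM, limit read from the data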
# ABCG2 inh = inhibitors of human ABCG2 transporter, ABCB1 counter-screen. 190,000 tested, 0.1% active. inhibition, % at 6.6 µM. IgMXP3 cells, JC-1 efflux, flow cytometry;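 active = inhibition above 80%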;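 also: 0% = DMSO and 100% = nicardipine control wells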
#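 Measure – % inhibition of efflux relative to nicardipine and DMSO · Test system – ABCG2 IgMXP3 and barcoded ABCB1 CCRF-Adr cell mix · Control set – nicardipine as high control, DMSO as low control · Compound – one concentration, 6.6 µM final · Signal – flow cytometry of retained JC-1 fluorescence · Timing – 10 min exposure at 25 °C with rotation, no wash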
# FLuc act counter = affects firefly luciferase, flagging false hits in luciferase stimulation screens | P08659 | ATPlite luciferase biochemical, luminescence, 10 min; 0 = ATP-free wells, 1 = DMSO control | activation factor at 10 µM | 200,000 tested, under 10 active | AID 1027;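 active = luciferase activation factor, scaled between plate controls, of at least 2 with compound at 10 µM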
#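 Material: luciferase plus luciferin reagent, cell-free. Medium: PBS buffer for ATP. Also added: ATP substrate, dispensed from a 10.24 µM working solution in PBS. Doses: test compounds dosed from 2 mM stocks in 100% DMSO. Incubation: 10 min post-reagent at room temperature. Technique: light output (luminescence). Read-out basis: luminescence gain marking luciferase activators.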
# DTT redox prof = compounds producing H2O2 with reducing agent – biochemical, NIH compound library profiling, artefact control for MLSCN library redox annotation, primary screen. 200,000 tested, 0.03% active. activation, % at 10 µM. AID 878. DTT-dependent redox cycling H2O2, phenol red/HRP absorbance; 100% = 100 µM peroxide control, 0% = buffer;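 active = activation of at least 50% relative to the plate's high and low controls in the primary single-dose screen; inactive = activation below 50%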;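 also: compound incubated with DTT at 0.8 mM final as the reducing agent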
# Measles CPE = protection of cells from measles virus; 140,000 tested, 1.5% active; Measles virus-infected cells, CPE protection, absorbance; protection (pct of control), % at 4 µM; AID 841; in the data active = protection mostly above about 24%, no sharp cut-off; inactive = mostly below about 26%
# ABCB1 block = blocks JC-1 efflux by human ABCB1 transporter. P08183. CCRF-Adr cells, flow cytometry. inhibition, % at 6.6 µM. 190,000 tested, 0.067% active. AID 1326; in the data active = inhibition above about 40%;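 also: 0% = vehicle and 100% = reference inhibitor; higher value means more JC-1 retained so stronger ABCB1 efflux block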
# Target sequence (P08183 whole entry, looked up): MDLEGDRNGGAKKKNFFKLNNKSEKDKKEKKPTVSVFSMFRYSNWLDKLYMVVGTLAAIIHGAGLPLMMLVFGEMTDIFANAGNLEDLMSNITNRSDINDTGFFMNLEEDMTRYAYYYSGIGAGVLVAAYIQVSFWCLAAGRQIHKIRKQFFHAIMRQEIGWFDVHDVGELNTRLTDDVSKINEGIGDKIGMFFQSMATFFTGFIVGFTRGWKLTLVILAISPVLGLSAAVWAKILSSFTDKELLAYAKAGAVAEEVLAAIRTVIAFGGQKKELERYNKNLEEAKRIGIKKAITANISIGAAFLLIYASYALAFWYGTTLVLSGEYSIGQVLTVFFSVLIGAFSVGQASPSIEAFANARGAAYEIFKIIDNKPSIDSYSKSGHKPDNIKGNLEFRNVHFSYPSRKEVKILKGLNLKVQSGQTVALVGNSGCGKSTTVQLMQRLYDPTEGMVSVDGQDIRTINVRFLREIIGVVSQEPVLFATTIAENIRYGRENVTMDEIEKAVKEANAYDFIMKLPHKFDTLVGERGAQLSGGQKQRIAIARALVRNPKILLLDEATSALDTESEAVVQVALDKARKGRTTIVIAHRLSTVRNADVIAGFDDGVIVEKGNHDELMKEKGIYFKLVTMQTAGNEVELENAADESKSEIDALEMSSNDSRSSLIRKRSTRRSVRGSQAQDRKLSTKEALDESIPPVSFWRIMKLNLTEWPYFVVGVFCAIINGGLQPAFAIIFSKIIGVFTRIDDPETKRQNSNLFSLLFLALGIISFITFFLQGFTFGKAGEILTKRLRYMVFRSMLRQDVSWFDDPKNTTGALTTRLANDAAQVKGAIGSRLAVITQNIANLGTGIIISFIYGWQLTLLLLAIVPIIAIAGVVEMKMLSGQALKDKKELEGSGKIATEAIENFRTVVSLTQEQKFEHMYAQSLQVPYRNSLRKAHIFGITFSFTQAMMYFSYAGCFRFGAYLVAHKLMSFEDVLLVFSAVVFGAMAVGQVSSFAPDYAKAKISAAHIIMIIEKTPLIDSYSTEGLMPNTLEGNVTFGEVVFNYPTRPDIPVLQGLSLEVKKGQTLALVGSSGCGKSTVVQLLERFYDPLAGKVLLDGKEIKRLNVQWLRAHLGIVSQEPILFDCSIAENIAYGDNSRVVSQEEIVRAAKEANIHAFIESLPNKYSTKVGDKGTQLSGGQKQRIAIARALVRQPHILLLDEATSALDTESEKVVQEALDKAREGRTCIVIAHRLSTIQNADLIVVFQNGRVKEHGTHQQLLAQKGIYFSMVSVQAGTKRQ
# Active calls of the source: *; nt = no result given.
SMILES,FLuc inh counter,ABCG2 inh,FLuc act counter,DTT redox prof,Measles CPE,ABCB1 block
O=C(NC1=NCCS1)c1cc(-c2ccc(-c3ccccc3)cc2)nc2ccccc12,73.4*,-2.7,0.3,1.0,1.0,-0.5
O=C(O)c1ccc(S(=O)(=O)N2CCC(c3nc(-c4ccccc4Cl)no3)CC2)cc1,-1.5,0.1,1,0.1,7.0,0.0
COc1ccccc1CNC(=O)c1ccccc1N,-5.4,1.1,1.1,0.4,36.6*,0.4
NNC(=O)CNS(=O)(=O)c1ccc([N+](=O)[O-])cc1,-4.1,1.8,1,-1.9,nt,0.1
COc1ccc2[nH]cc(S(=O)(=O)c3ccc(C)cc3)c2c1,-5.1,-0.9,1.1,-0.3,nt,-0.4
CCCN(S(=O)(=O)c1ccc(OCC)cc1)S(=O)(=O)c1cccs1,-0.8,4.2,1,2.1,6.0,0.6
Nc1c(-c2ccc(Cl)cc2)cnc2ncnn12,-0.2,2.2,1,-6.8,10.8,0.3
CCc1cccc(C)c1NC(=O)c1ccoc1C,-2.1,-0.3,1,2.8,43.8*,-0.3
CNC(=O)c1ccsc1NC(=O)c1sc2ccccc2c1Cl,26.1,4.1,0.7,0.2,8.7,0.5
COc1ccc(/C=C2/SC(=O)NC2=O)cc1,54.5*,4.9,0.5,-0.5,nt,0.2
Cc1nc(CN(C)C(=O)c2cc(COc3ccc4ncccc4c3)on2)cs1,-3.5,0.3,1,-1.6,nt,0.6
O=C(COC(=O)c1ccccc1F)Nc1cccnc1Cl,-0.9,7.0,1,-1.4,nt,0.5
Nc1c(Cl)ncnc1N/N=C/c1ccnc2ccccc12,52.6*,25.1,0.5,0.3,12.5,2.4
Cc1cccc(C)c1N=Cc1c(O)n(-c2nccs2)c(=O)c2ccccc12,-3.6,6.9,1,0.7,4.2,1.8
COc1ccc(-n2c(C)cc(C(=O)COC(=O)Cc3n[nH]c(=O)c4ccccc34)c2C)cc1,-3.8,0.8,1,-0.2,8.5,0.4
CC1(C)Cc2c(sc(NC(=O)c3ccccc3)c2C(=O)O)CO1,58.9*,0.7,0.4,-0.7,nt,-0.2
CCn1ncc(Br)c1C(=O)Nc1ccc(C(=O)OC(C)C)cc1,-1.9,19.1,1,0.1,38.3*,0.3
Cc1c(C(=O)Nc2ccc(Cl)cc2)c2ccccn2c1CCc1ccncc1,16.1,7.8,0.8,1.3,7.9,6.4
COc1ccc(CCNC(=O)CN2CCCc3ccccc32)cc1OC,-3.2,0.1,1,-0.1,44.8*,0.1
CN=c1scc(C)n1/N=C/c1ccc(O)cc1,54.0*,0.8,0.5,0.7,8.2,0.1
O=Cc1cc([N+](=O)[O-])ccc1N1CCOCC1,-5.7,1.7,1.1,-0.5,33.1*,1.4
N/C(=N\OCc1ccc([N+](=O)[O-])cc1)c1ccncc1,54.9*,5.6,0.5,-2.7,nt,0.0
CCOc1ccc(N=C2NC(=O)S/C2=C\c2ccc(OC)cc2)cc1,-5.9,0.7,1.1,0.1,14.5,0.1
Cc1ccccc1-n1c(C)cc(/C=N/NC(=O)c2ccncc2)c1C,55.2*,3.5,0.4,1.7,4.8,0.8
CCCCCCCCSc1n[nH]c(N)n1,1.2,10.1,1,0.0,4.7,0.8
SMILES,FLuc inh counter,ABCG2 inh,FLuc act counter,DTT redox prof,Measles CPE,ABCB1 block
COc1ccc(/C=C/c2nnc(NC(=O)CSc3ccc(Cl)cc3)s2)cc1,0.5,-10.4,1,0.5,2.6,-1.2
COc1ccccc1NC(=O)CCC(=O)O,-9.3,6.7,1.1,10.9,71.3*,0.5
CC1=NN(c2ccccc2)C(=O)/C1=C\C=C1\N(C)c2ccccc2C1(C)C,0.3,5.0,1,5.2,58.7*,1.1
O=C1CCC(C(=O)N2CCC(CO)(Cc3ccc(Cl)cc3)CC2)=NN1,-1.5,2.3,1,-0.4,nt,1.7
CC(OC(=O)c1ccccc1O)C(=O)Nc1cccc(Cl)c1 (configuration not stated),-4.0,15.7,1,-1.6,nt,1.6
Cc1ccc(OCC(=O)N/N=C/c2ccco2)cc1,6.3,1.1,0.9,0.2,15.6,0.1
Cc1cc(NC(=O)c2ccccc2)sc1C,63.5*,5.2,0.4,0.0,13.5,0.2
O=C(COC(=O)c1cccs1)c1ccc2c(c1)OCCO2,95.4*,-0.5,0,-0.3,4.2,-1.9
O=C1c2ccccc2C(=O)N1CN(C(=O)c1ccccc1)c1ccc(O)cc1,-3.6,12.9,1,-0.4,nt,3.9
CCn1c(SCC(=O)Nc2cc(C)on2)nnc1-c1ccco1,-0.1,-0.2,1,-0.1,34.7*,0.3
CC(C)(C)NC(=O)c1ccc2nccnc2c1,-6.2,9.2,1.1,2.7,52.0*,0.4
Cc1nc(-c2ccc(NC(=O)C3CCCCC3)cc2)cs1,42.8,1.0,0.6,0.0,6.3,-0.3
CCc1ccc(/C=C2/C(=O)N(C)C(=S)N2CC(=O)OC)s1,-6.5,4.1,1.1,-0.3,nt,0.4
COC(=O)C(C)N1C(=O)S/C(=C/c2cc(C)n(-c3ccccn3)c2C)C1=O (configuration not stated),58.4*,2.0,0.4,0.2,3.9,0.7
COc1cccc(C2NC(C)(C(=O)O)C3C(=O)N(C(C)C)C(=O)C23)c1O (configuration not stated),-3.9,3.0,1,-0.7,29.4*,0.1
Cc1cccc(OCc2n[nH]c(=S)n2Cc2ccccc2)c1,-10.1,0.1,1.1,-1.8,nt,-0.8
CN=c1scc(C)n1/N=C/c1ccc(O)cc1O,80.7*,5.4,0.2,0.8,3.0,-0.1
O=C(Nc1sc2c(c1C(=O)O)CCC2)c1ccccc1,22.8,-1.8,0.8,0.0,20.6,-1.7
O=c1cc(-c2ccc(Cl)cc2)[nH][nH]1,-2.6,-0.2,1,2.0,40.5*,0.2
O=C(CSc1n[nH]c(-c2cccnc2)n1)OC1CCCCC1,-8.4,24.6,1.1,-0.7,nt,-3.2
O=C(CCC(=O)Nc1ccccc1)NNC(=O)COc1ccccc1,-1.2,1.8,1,-0.1,17.3,0.4
COC(=O)c1ccc(CSc2nc3ccccc3[nH]2)o1,13.4,4.7,0.9,-8.7,2.0,0.6
C/C(=N\NC(=O)CC1N=C(Cc2ccccc2)NNC1=O)c1ccc(Cl)cc1Cl (configuration not stated),-2.8,0.4,1,1.3,9.8,0.2
COC(=O)Cc1ccc(NC(=S)N2CCCC(C)C2)cc1 (configuration not stated),89.3*,-1.8,0.1,-0.2,6.4,nt
CCOc1ccccc1NC(=O)C(C)CC (configuration not stated),-0.5,0.2,1,0.0,nt,0.1
